Data on five molecules can be found in ChEMBL document CHEMBL1123704, “Synthesis of D-oxa tricyclic partial ergolines as dopamine agonists” (1987).

What all share (format): functional
Assay [1] concerns Rattus norvegicus. The assay is described as follows: Ability to induce contralateral rotational behavior in unilateral 6-hydroxydopamine nigrostriatal-lesioned rats and no. of turns was determined after 15 minutes of start at intraperitoneal dosage of 0.1 mg/kg. The method, boiled down:
(§1)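 Rats given unilateral 6-hydroxydopamine nigrostriatal lesions, then test compound ip. Contralateral rotation was scored as percent of rats turning and as turns in the first 15 min after turning began. Groups of 6–10 rats.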

For assay [2], the system named is Rattus norvegicus. The assay is described as follows: Ability to lower the serum prolactin levels in comparison with that of pergolide was determined for the control rats at ip dose of 0.1 mg/kg. The following applies: route intraperitoneal. The method, boiled down:
(§2)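 Reserpinized male rats, test compound ip. Serum prolactin (ng/mL) was measured in control and treated groups, and the treated value was expressed as percent change from control. Means ± standard error for 10 rats, with significance versus control prolactin given as p.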

Assay [3] deals with Rattus norvegicus. As to the kind of experiment: Ability to lower the serum prolactin levels in comparison with that of pergolide was determined for the drug-treated rats at ip dose of 0.01 mg/kg. The following applies: route intraperitoneal. The method, boiled down: as §2
For assay [4], the system named is Rattus norvegicus. The assay is described as follows: Ability to induce contralateral rotational behavior in unilateral 6-hydroxydopamine nigrostriatal-lesioned rats and no. of turns was determined after 15 minutes of start at intraperitoneal dosage of 1.0 mg/kg. A digest of the protocol: as §1
Assay [5] relates to Rattus norvegicus. As to the kind of experiment: Ability to lower the serum prolactin levels in comparison with that of pergolide expressed as percent inhibition change at ip dose of 0.05 mg/kg. The conditions noted are these: route intraperitoneal. A digest of the protocol:
as §2

The test system of assay [6] is Rattus norvegicus. The assay is described as follows: Ability to lower the serum prolactin levels in comparison with that of pergolide expressed as percent inhibition change at ip dose of 0.01 mg/kg. The conditions noted are these: route intraperitoneal. A digest of the protocol: as §2
For assay [7], the system named is Rattus norvegicus. The assay is described as follows: Ability to lower the serum prolactin levels in comparison with that of pergolide was determined for the control rats at ip dose of 0.05 mg/kg. The following applies: route intraperitoneal. A digest of the protocol:
as §2

Assay [8] has as its system Rattus norvegicus. As to the kind of experiment: Ability to lower the serum prolactin levels in comparison with that of pergolide expressed as percent inhibition change at ip dose of 0.5 mg/kg. The following applies: route intraperitoneal. A digest of the protocol: as §2
In assay [9] the test system is Rattus norvegicus. As to the kind of experiment: Ability to lower the serum prolactin levels in comparison with that of pergolide expressed as percent inhibition change at ip dose of 0.1 mg/kg. The following applies: route intraperitoneal. A digest of the protocol: as §2
Assay [10] has as its system Rattus norvegicus. The assay is described as follows: Ability to lower the serum prolactin levels in comparison with that of pergolide was determined for the control rats at ip dose of 0.5 mg/kg. The conditions noted are these: route intraperitoneal. The method, boiled down: as §2
The test system of assay [11] is Rattus norvegicus. The assay is described as follows: Ability to lower the serum prolactin levels in comparison with that of pergolide was determined for the drug-treated rats at ip dose of 0.1 mg/kg. The following applies: route intraperitoneal. The method, boiled down: as §2
For assay [12], the system named is Rattus norvegicus. As to the kind of experiment: Ability to induce contralateral rotational behavior in unilateral 6-hydroxydopamine nigrostriatal-lesioned rats and percent of rats turning was determined at intraperitoneal dosage of 0.1 mg/kg. A digest of the protocol: as §1
Assay [13] deals with Rattus norvegicus. The assay is described as follows: Ability to induce contralateral rotational behavior in unilateral 6-hydroxydopamine nigrostriatal-lesioned rats and percent of rats turning was determined at intraperitoneal dosage of 1.0 mg/kg. The method, boiled down:
as §1

For assay [14], the system named is Rattus norvegicus. The assay is described as follows: Ability to lower the serum prolactin levels in comparison with that of pergolide was determined for the drug-treated rats at ip dose of 0.5 mg/kg. The following applies: route intraperitoneal. The method, boiled down: as §2
Assay [15] has as its system Rattus norvegicus. The assay is described as follows: Ability to lower the serum prolactin levels in comparison with that of pergolide was determined for the drug-treated rats at ip dose of 0.05 mg/kg. The conditions noted are these: route intraperitoneal. A digest of the protocol:
as §2

For assay [16], the system named is Rattus norvegicus. As to the kind of experiment: Ability to lower the serum prolactin levels in comparison with that of pergolide was determined for the control rats at ip dose of 0.01 mg/kg. The conditions noted are these: route intraperitoneal. The method, boiled down: as §2
The test system of assay [17] is Rattus norvegicus. As to the kind of experiment: Ability to lower the serum prolactin levels in comparison with that of pergolide expressed as percent inhibition change at ip dose of 0.005 mg/kg. The following applies: route intraperitoneal. A digest of the protocol: as §2
Assay [18] relates to Rattus norvegicus. As to the kind of experiment: Ability to lower the serum prolactin levels in comparison with that of pergolide was determined for the drug-treated rats at ip dose of 0.005 mg/kg. The following applies: route intraperitoneal. A digest of the protocol:
as §2

For assay [19], the system named is Rattus norvegicus. As to the kind of experiment: Ability to lower the serum prolactin levels in comparison with that of pergolide was determined for the control rats at ip dose of 0.005 mg/kg. The following applies: route intraperitoneal. A digest of the protocol:
as §2

For assay [20], the system named is Rattus norvegicus. As to the kind of experiment: Ability to lower the serum prolactin levels in comparison with that of pergolide expressed as percent inhibition change at ip dose of 5.0 mg/kg. The following applies: route intraperitoneal. The method, boiled down: as §2
The test system of assay [21] is Rattus norvegicus. As to the kind of experiment: Ability to lower the serum prolactin levels in comparison with that of pergolide was determined for the drug-treated rats at ip dose of 5.0 mg/kg. The conditions noted are these: route intraperitoneal. A digest of the protocol:
as §2

Regarding `CCCN1CCO[C@@H]2Cc3n[nH]cc3C[C@H]21`, the Turns in assay [1] was 35; in assay [4], 52. For the same molecule, the Prolactin control came out at 46.8 ng/mL in [2], 45.5 ng/mL in assay [7], 46.8 ng/mL in [10] and 58 ng/mL in assay [16]. Besides, the Prolactin treatment was 62 ng/mL in [3], 30.2 ng/mL in assay [11], 3.6 ng/mL in assay [14] and 27 ng/mL in [15]. For the same molecule, the Change in assay [5] was -41%; in assay [6] it was 7%; in [8], -92%; in [9], -35%. The Rats turning worked out at 60% in assay [12] and 100% in assay [13].
`CCCN1CCO[C@@H]2Cc3nc(N)sc3C[C@H]21`: the Prolactin treatment turned out to be 48.9 ng/mL in [3] and 20.2 ng/mL in assay [15]. Besides, in [4], the Turns was 95. Besides, the Change is listed as -51% in assay [5] and -20% in [6]. Moreover, the Prolactin control came out at 41.5 ng/mL in [7] and 40.6 ng/mL in assay [16]. In assay [13], this molecule came in with a Rats turning of 80%.
Turning to `CCCN1CCO[C@@H]2Cc3nc(N)ncc3C[C@H]21`, the Prolactin treatment in assay [3] is 33.7 ng/mL; in assay [18], 41.2 ng/mL; in assay [15], 13.8 ng/mL. For the same molecule, in assay [4], the Turns was 33. Moreover, the Change in [5] is recorded as -70%; in [6], -31%; in assay [17], 1%. Besides, the values for the Prolactin control in assay [7], in [19] and in assay [16] were 45.4 ng/mL, 40.6 ng/mL and 52 ng/mL, respectively. In [13], this molecule returned a Rats turning of 80%.
For `CCCN1CCC[C@@H]2Cc3n[nH]cc3C[C@H]21` [QUINPIROLE], the Turns/1st turned out to be 67 in assay [1] and 85 in assay [4]. Further, the Change in assay [20] is -91%; in [5] it was -61%; in [8], -76%. Further, the Of rats turning in [12] is given as 75%; in [13], 100%. Moreover, the Prolactin treatment in assay [14] turned out to be 7.7 ng/mL; in [15], 12.3 ng/mL; in assay [21], 2.7 ng/mL.
For the molecule `CCCN1C[C@H](CSC)C[C@@H]2c3cccc4[nH]cc(c34)C[C@H]21` [PERGOLIDE], the Turns in [1] is on record as 81; in assay [4], 93. In addition, the Change in assay [5] was -95%; in assay [17], -91%. For the same molecule, the Prolactin control in assay [7] came to 30.4 ng/mL; in [19], 37.7 ng/mL. Also, the Of rats turning was determined as 83% in assay [12] and 100% in assay [13]. Also, the Prolactin treatment in assay [18] was 3.5 ng/mL; in assay [15] it was 1.6 ng/mL.
